Assay outcomes as filed in PubChem BioAssay.
The full list was thinned out, with hits kept by preference.
CHOP UPR activ: apoptotic UPR (CHOP) activation; CHO-CHOP luciferase reporter, luminescence; percent of tunicamycin response over DMSO baseline; activation, % at 10 µM; 330,000 tested, 0.34% active;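 active = at 10 µM dose, activation of 40% or more, normalized to positive control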;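 also: 100% = tunicamycin at 10 µg/mL and 0% = DMSO alone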
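assay system = CHO CHOP reporter cells | amount = 500 CHO-CHOP cells per well | buffer or medium = F12 with 10% FBS | incubation = 16-18 h cell attachment, then 6 h compound exposure, 37 °C | detection = luminescence read with Steady-Glo | read-out = percent activation relative to tunicamycin control | controls = tunicamycin high control, DMSO low control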
B2AR ag: agonists of human beta-2 adrenergic receptor inducing internalization. Am2.2-beta2AR cells, FAP receptor internalization, flow cytometry. P07550. 340,000 tested, 0.43% active. response, % (concentration not given with the values). AID 504454;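 active = response above a set limit, near 3 SD of response in nonfluorescent compounds, cut at about 42% in these data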
VLA-4 inh: inhibition in a human VLA-4 binding assay. VLA-4 expressing cells, ligand binding flow cytometry. inhibition, % (about 7 µM as worked out from the volumes in the protocol). 330,000 tested, 0.2% active. AID 2557; in the data active = inhibition above about 50%
XBP1 UPR activ: adaptive UPR (XBP1) activation; CHO-XBP1 luciferase reporter, IRE1-XBP1 UPR activation, luminescence; percent of tunicamycin response, DMSO as zero; AID 463104; activation, % at 20 µM; 330,000 tested, 0.33% active;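 active = versus positive control, 20 µM dose yields 30% or more activation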;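 also: 100% = tunicamycin at 10 µg/mL and 0% = DMSO only wells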
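assay system = CHO-XBP1 luciferase reporter cells | amount = 1000 cells/well | buffer or medium = F12 plus 10% FBS | compound dosing = single point, 20 µM final compound, 1% DMSO | incubation = 16-18 h cell attachment at 37 °C, then 6 h compound exposure | detection = Steady-Glo luminescence read | controls = tunicamycin 10 µg/mL and vehicle-only wells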
CHOP inh: inhibitors of CHOP induction in ER stress response. CHO-K1 CHOP-promoter luciferase, tunicamycin-induced, 15-18 h. inhibition, % at 10 µM. 220,000 tested, 3.8% active. AID 2732;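 active = compounds that reduced the stress-induced luciferase reporter signal by more than about 70% of percent inhibition, limit read from the data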;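 also: 0% = tunicamycin plus vehicle and 100% = wells without tunicamycin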
Numbers without * were called inactive; / = no result given.

SMILES	CHOP UPR activ	B2AR ag	VLA-4 inh	XBP1 UPR activ	CHOP inh
Cc1ccc(NS(=O)(=O)c2cc([N+](=O)[O-])ccc2NNC(=S)Nc2cc(C)ccc2C)c(C)c1	5	17	-44	0	89*
Cn1c(=O)cc(SCC(=O)NCCC2=CCCCC2)c2cc(Cl)ccc21	-1	-24	-3	-2	93*
Cc1ccsc1/C=N/Nc1nc(Cl)c(Cl)cc1Cl	4	-8	-9	1	44
COc1ccc(NC(=O)CSc2n[nH]c(=O)n2C2CC2)cc1OC	0	0	12	0	/
COc1ccc(C[C@@H]2OC3(C=CC(=O)C=C3)O[C@H]2Cc2ccc(OC)cc2)cc1	/	52*	/	/	/
CCN=C1SC(CC(=O)Nc2ccc(C(F)(F)F)cc2)C(=O)N1CC (centres undefined)	-1	1	13	-2	82*
COc1ccc(S(=O)(=O)CC(=O)Nc2nnc(C(F)(F)F)s2)cc1	1	1	4	-6	/
O=C(N/N=C1/CC(c2ccccc2)Oc2ccccc21)C1CC1 (centres undefined)	1	-6	-25	4	93*
CCCc1nc(SC2CCCC2)c2c(=O)n(C)c(=O)n(C)c2n1	5	-5	-1	4	75*
CN(C)CCCN1CC(C(=O)O)CC1=O (centres undefined)	-1	-7	-6	-1	76*
O=Cc1ccc2noc(-c3ccc(F)cc3)c2c1	1	46*	5	0	49
CC[C@@H](C)[C@H](CNC)NC[C@@H](Cc1cccc2ccccc12)NCCc1cccc(C(F)(F)F)c1	34	12	28	8	/
CCn1nc(C(=O)Nc2nc3ccccc3[nH]2)c2ccccc2c1=O	2	-10	-4	0	1
COc1ccc(CCNC(=O)C2CCN(c3nccc(C)n3)CC2)cc1	-2	-3	5	-2	-1
CN1CCN(c2ccccc2NC(=O)c2cccc(OCc3ccccc3)c2)CC1	0	0	14	-2	78*
COC(=O)c1ccc(C2NC(=S)N(c3ccccc3)C(C)=C2C(=O)Nc2ccccc2OC)cc1 (centres undefined)	2	46*	29	-2	25
Cc1ccccc1Cn1nnc(-c2ccc(F)cc2)n1	2	40	-7	11	/
CCOc1ccc(-n2c(SC(C)C)nc3c(c2=O)SCC3)cc1	-2	-9	-3	2	78*
CCOC(=O)CNc1ccc(OC(F)(F)F)cc1	2	-2	11	1	16
Cc1ccc(NC(=O)c2ccc(NCCCN3CCOCC3)c([N+](=O)[O-])c2)cc1Cl	0	12	18	1	21
COc1cccc(C(=O)Oc2ccccc2/C=C\C(=O)c2cc3ccccc3o2)c1	/	11	/	/	44
COc1ccc(S(=O)(=O)Nc2ccccc2-c2nnn(CC(=O)Nc3ccccc3OC)n2)cc1	3	-7	0	0	76*
O=C(CNc1ccc2ccccc2c1)N/N=C/c1ccc([N+](=O)[O-])o1	-1	2	-1	-2	99*
O=c1[nH]cccc1-c1nc2ccccc2n1Cc1cccc(F)c1	-1	7	-9	-7	/
CCc1nc(Nc2ccc(OC)c(OC)c2)c2nnn(Cc3ccccc3Cl)c2n1	1	9	9	5	91*
SMILES	CHOP UPR activ	B2AR ag	VLA-4 inh	XBP1 UPR activ	CHOP inh
CCCCOc1ccc(/C=C/C(=O)NC2=Nc3ccccc3NC(C)=C2C(=O)OCC)cc1OC	1	7	0	-3	3
CCOC(=O)Nc1nnc(CCc2ccccc2)s1	-1	0	4	-2	8
COC(=O)/C(=C\c1ccc([N+](=O)[O-])o1)NC(=O)c1ccccc1	2	56*	3	-2	-10
CN(C)C(=O)N1CCC(C(=O)NCc2ccc(F)cc2Cl)CC1	1	-8	-10	-5	21
CCc1nnc(NC(=O)Cn2c(=O)oc3ccccc32)s1	-3	10	-8	-2	-7
COc1ccc(-c2nnc(SCC(=O)Nc3nc4ccccc4s3)n2C)cc1	4	-3	/	1	93*
CCOC(=O)C1(C(=O)OCC)C(C(=O)c2ccccc2)C1c1ccccc1 (centres undefined)	/	-4	/	/	/
CCOc1cc(-c2c(C)c(C)nc(N)c2C#N)ccc1O	-1	9	-4	-1	11
COc1ccc(-c2nc(N)nc(C)c2Oc2ccccc2Br)c(O)c1	0	5	-13	-3	95*
NC(N)=NCCSSCCN=C(N)N	/	/	/	/	7
Cc1ccc(-n2nc(C)c(Sc3ccccc3[N+](=O)[O-])c2N)cc1	1	3	-6	0	27
Oc1ccccc1Oc1c(F)c(F)nc(N2CCCC2)c1F	-1	0	-4	4	94*
O=C(NCc1cccnc1)Nc1ccc(Cl)cc1Cl	1	-7	2	-2	/
N#CC1=C(SCC(=O)NC23CC4CC(CC(C4)C2)C3)NC(=O)C(C#N)C12CCCCC2 (centres undefined)	2	1	2	-3	85*
O=C(NC(=S)NCC1CCCO1)c1ccc(Br)o1 (centres undefined)	6	-15	-5	1	-35
c1ccc(-c2csc3ncnc(NCc4ccccn4)c23)cc1	-1	-131	19	5	42
Cc1cc(=O)n2[nH]c(SCc3ccccc3Cl)nc2n1	5	-5	-7	-2	/
Cc1ccc(NC(=O)Nc2cnccn2)cc1Cl	0	7	-5	3	9
Cc1nc(-c2cccnc2)sc1C(=O)Nc1cccc(C(F)(F)F)c1	-4	-9	-10	-2	83*
COc1nc(Nc2cccc(C)c2)nc(N2CCCCC2)n1	2	-4	-25	2	71*
O=C(Nc1ccc(C(=O)N2CCN(c3ccccc3)CC2)cc1)C1=CSCCO1	1	0	-96	-3	/
COc1cc(NC(=O)c2nccnc2N)cc(C(=O)Nc2cccc(C(F)(F)F)c2)c1	2	7	6	11	54
COC(=O)c1cc(N2C(=O)C3C(C2=O)C2(C)C=CC3(C)O2)ccc1Cl (centres undefined)	-1	/	41	-3	75*
CC/C(C)=N/Nc1nc(-c2cc3cccc(OC)c3oc2=O)cs1	3	3	11	1	-7
COc1cc(OC)c2c(-c3ccccc3)cc(=O)oc2c1C(CCN1CCCC1)c1ccc2c(c1)OCO2 (centres undefined)	3	19	9	6	-24
CS(=O)(=O)N1CCC(C(=O)NCc2ccc3c(c2)OCO3)CC1	-2	16	-62	3	29
CCCc1cc(-c2n[nH]c(C)c2-c2ccc(C(=O)OCC)o2)c(O)cc1O	1	4	-3	-1	71*
